In ChEMBL document CHEMBL2346664, “Synthesis, characterization and in vitro anticancer evaluation of novel 1,2,4-triazolin-3-one derivatives” (2013):

Columns and labels:
Format in all cases: functional
[1] = test system: KM12; test: Growth inhibition of human KM12 cells assessed as cell growth at 10 '-5 M after 48 hrs by sulforhodamine B assay; conditions: KM12, 48 h, read-out: Activity
[2] = test system: RXF 393; test: Growth inhibition of human RXF393 cells assessed as cell growth at 10 '-6 M after 48 hrs by sulforhodamine B assay; conditions: RXF 393, 48 h, read-out: Activity
[3] = test system: KM12; test: Growth inhibition of human KM12 cells assessed as growth inhibition at 10 uM after 48 hrs by sulforhodamine B assay; conditions: KM12, 48 h, read-out: GI
[4] = test system: MDA-MB-231; test: Growth inhibition of human MDA-MB-231 cells assessed as cell growth at 10 '-7 M after 48 hrs by sulforhodamine B assay; conditions: MDA-MB-231, 48 h, read-out: Activity
[5] = test system: SK-OV-3; test: Growth inhibition of human SKOV3 cells assessed as cell growth at 10 '-7 M after 48 hrs by sulforhodamine B assay; conditions: SK-OV-3, 48 h, read-out: Activity
[6] = test system: MDA-MB-435; test: Growth inhibition of human MDA-MB-435 cells assessed as cell growth at 10 '-7 M after 48 hrs by sulforhodamine B assay; conditions: MDA-MB-435, 48 h, read-out: Activity
[7] = test system: Malme-3M; test: Growth inhibition of human MALME-3M cells assessed as cell growth at 10 '-7 M after 48 hrs by sulforhodamine B assay; conditions: read-out: Activity
[8] = test system: LOX IMVI; test: Growth inhibition of human LOXIMVI cells assessed as cell growth at 10 '-4 M after 48 hrs by sulforhodamine B assay; conditions: read-out: Activity
[9] = test system: DU-145; test: Growth inhibition of human DU145 cells after 48 hrs by sulforhodamine B assay; conditions: DU-145, 48 h
How it was run: (§1)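 NCI 60-cell-line five-dose screen. Cells were plated at 5,000–40,000/well by doubling time and grown 24 h at 37 °C, 5% CO2. Time-zero plates were TCA-fixed. Drug from DMSO stock was tested at 0.01, 0.1, 1, 10 and 100 µM final for 48 h continuous exposure. Read-out was SRB at 515 nm. GI50 is the concentration giving 50% reduction in net protein increase versus untreated control.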

[10] = test system: RXF 393; test: Growth inhibition of human RXF393 cells after 48 hrs by sulforhodamine B assay; conditions: RXF 393, 48 h
[11] = test system: SK-OV-3; test: Growth inhibition of human SKOV3 cells after 48 hrs by sulforhodamine B assay; conditions: SK-OV-3, 48 h
[12] = Growth inhibition of human Hs 578T cells assessed as cell growth at 10 '-5 M after 48 hrs by sulforhodamine B assay; conditions: read-out: Activity
[13] = test system: MDA-MB-231; test: Growth inhibition of human MDA-MB-231 cells assessed as cell growth at 10 '-5 M after 48 hrs by sulforhodamine B assay; conditions: MDA-MB-231, 48 h, read-out: Activity
[14] = test system: DU-145; test: Growth inhibition of human DU145 cells assessed as cell growth at 10 '-5 M after 48 hrs by sulforhodamine B assay; conditions: DU-145, 48 h, read-out: Activity
[15] = test system: A498; test: Growth inhibition of human A498 cells assessed as cell growth at 10 '-5 M after 48 hrs by sulforhodamine B assay; conditions: A498, 48 h, read-out: Activity
How it was run: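 Percent growth at each of the five concentrations of the 48 h continuous-exposure NCI SRB screen. Drug stocks were in DMSO at 400× the top final concentration and diluted in medium with gentamicin. Growth was calculated as [(Ti-Tz)/(C-Tz)]×100 when Ti ≥ Tz, or [(Ti-Tz)/Tz]×100 when Ti < Tz. Tz plates were fixed at drug addition; untreated wells served as control. Absorbance was read at 515 nm.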

[16] = test system: OVCAR-3; test: Growth inhibition of human OVCAR3 cells assessed as cell growth at 10 '-5 M after 48 hrs by sulforhodamine B assay; conditions: OVCAR-3, 48 h, read-out: Activity
[17] = test system: OVCAR-4; test: Growth inhibition of human OVCAR4 cells after 48 hrs by sulforhodamine B assay; conditions: OVCAR-4, 48 h
How it was run: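 NCI 60-cell-line five-dose screen over 0.01, 0.1, 1, 10 and 100 µM, with 48 h continuous exposure at 37 °C and 5% CO2 after 24 h pre-incubation (5,000–40,000 cells/well). Cells were TCA-fixed (10% final for adherent, 16% for suspension), stained with SRB and read at 515 nm. GI50 was solved from [(Ti−Tz)/(C−Tz)]×100 = 50 against time-zero plates.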

[18] = test system: Malme-3M; test: Growth inhibition of human MALME-3M cells after 48 hrs by sulforhodamine B assay; how it was run: as §1
[19] = test system: U-251; test: Growth inhibition of human U251 cells after 48 hrs by sulforhodamine B assay; conditions: U-251, 48 h
[20] = test system: KM12; test: Growth inhibition of human KM12 cells after 48 hrs by sulforhodamine B assay; conditions: KM12, 48 h; how it was run: as §1
[21] = test system: HT-29; test: Growth inhibition of human HT-29 cells after 48 hrs by sulforhodamine B assay; conditions: HT-29, 48 h; how it was run: as §1
[22] = test system: MCF7; test: Growth inhibition of human MCF7 cells assessed as growth inhibition at 10 uM after 48 hrs by sulforhodamine B assay; conditions: MCF7, 48 h, read-out: GI
[23] = Growth inhibition of human EKVX cells assessed as cell growth at 10 '-7 M after 48 hrs by sulforhodamine B assay; conditions: read-out: Activity
[24] = test system: SN12C; test: Growth inhibition of human SN12C cells assessed as cell growth at 10 '-8 M after 48 hrs by sulforhodamine B assay; conditions: read-out: Activity
[25] = test system: SK-MEL-2; test: Growth inhibition of human SK-MEL-2 cells assessed as cell growth at 10 '-5 M after 48 hrs by sulforhodamine B assay; conditions: SK-MEL-2, 48 h, read-out: Activity
[26] = test system: SK-MEL-5; test: Growth inhibition of human SK-MEL-5 cells assessed as cell growth at 10 '-8 M after 48 hrs by sulforhodamine B assay; conditions: SK-MEL-5, 48 h, read-out: Activity
[27] = test system: SK-MEL-2; test: Growth inhibition of human SK-MEL-2 cells assessed as cell growth at 10 '-8 M after 48 hrs by sulforhodamine B assay; conditions: SK-MEL-2, 48 h, read-out: Activity
[28] = test system: M14; test: Growth inhibition of human M14 cells assessed as cell growth at 10 '-8 M after 48 hrs by sulforhodamine B assay; conditions: M14, 48 h, read-out: Activity
[29] = test system: HCT-116; test: Growth inhibition of human HCT116 cells assessed as cell growth at 10 '-8 M after 48 hrs by sulforhodamine B assay; conditions: HCT-116, 48 h, read-out: Activity
[30] = test system: NCI-H522; test: Growth inhibition of human NCI-H522 cells assessed as cell growth at 10 '-8 M after 48 hrs by sulforhodamine B assay; conditions: NCI-H522, 48 h, read-out: Activity
[31] = read-out: LD50 (the source's name)

For `Cc1cc(=O)oc2cc(OCCn3c(C)nn(-c4ccc(Cl)cc4)c3=O)ccc12`, the growth at 10 µM [1] was 21%, the growth at 1 µM [2] was 75% and the inhibition of growth at 10 µM [3] was 68.6%. It also gave a growth at 0.1 µM [4] of 88%, a growth at 0.1 µM [5] of 103% and a growth at 0.1 µM [6] of 94%. It also gave a growth at 0.1 µM [7] of 104%, a growth at 100 µM [8] of 30% and a GI50 [9] of 3900 nM. For the same molecule, the TGI [9] was greater than 1000 nM, the CC50 [9, 31] was greater than 1000 nM and the GI50 [10] was 2760 nM. It also gave a TGI [10] of 3000 nM, a CC50 [10, 31] greater than 1000 nM and a GI50 [11] of 3360 nM. For the same molecule, the TGI [11] was 4880 nM, the CC50 [11, 31] was greater than 1000 nM and the growth at 10 µM [12] was 28%. The growth at 10 µM [13] was 42%, the growth at 10 µM [14] was 18% and the growth at 10 µM [15] was 8%. The growth at 10 µM [16] was 7%, the GI50 [17] was 2680 nM and the CC50 [17, 31] was greater than 1000 nM. The GI50 [18] was 3850 nM, the TGI [18] was greater than 1000 nM and the CC50 [18, 31] was greater than 1000 nM. It also gave a GI50 [19] of 4180 nM, a TGI [19] of 7230 nM and a CC50 [19, 31] greater than 1000 nM. For the same molecule, the GI50 [20] was 1660 nM, the TGI [20] was greater than 1000 nM and the CC50 [20, 31] was greater than 1000 nM. It also gave a GI50 [21] of 3820 nM, a TGI [21] greater than 1000 nM and a CC50 [21, 31] greater than 1000 nM. The inhibition of growth at 10 µM [22] was 84.2%, the growth at 0.1 µM [23] was 90% and the growth at 0.01 µM [24] was 94%. It also gave a growth at 10 µM [25] of 62%, a growth at 0.01 µM [26] of 97% and a growth at 0.01 µM [27] of 104%. For the same molecule, the growth at 0.01 µM [28] was 101%, the growth at 0.01 µM [29] was 101% and the growth at 0.01 µM [30] was 100%.
